# From ChEMBL document CHEMBL1764997, “(Z)-3-butylidenephthalide from Ligusticum porteri , an α-glucosidase inhibitor” (J Nat Prod, 2011)
# Active and inactive are the calls of the source. The rule behind the calls is not given here.
# Tests used:
# [1] = target: Alpha-glucosidase MAL62 (Saccharomyces cerevisiae) (UniProt P07265); assay: (§1) Inhibition of yeast alpha-glucosidase assessed as inhibition of p-nitrophenyl-alpha-D-glucopyranoside substrate hydrolysis after 35 mins by spectroscopy
# Mus musculus [2] = assay: Antihyperglycemic activity in ICR mouse assessed as change in blood glucose level at 31.2 mg/kg at 1 hr by oral glucose tolerance test (RVb= 1.5 %); type: functional
# Mus musculus [3] = assay: Antihyperglycemic activity in ICR mouse assessed as change in blood glucose level at 31.2 mg/kg at 1.5 hrs by oral glucose tolerance test (RVb= 2.5 %); type: functional
# Mus musculus [4] = assay: Antihyperglycemic activity in ICR mouse assessed as change in blood glucose level at 31.2 mg/kg at 2 hrs by oral glucose tolerance test (RVb= -12 %); type: functional
# Mus musculus [5] = assay: Antihyperglycemic activity in ICR mouse assessed as change in blood glucose level at 56.2 mg/kg at 0.5 hr by oral glucose tolerance test (RVb= 59 %); type: functional
# Mus musculus [6] = assay: Antihyperglycemic activity in ICR mouse assessed as change in blood glucose level at 56.2 mg/kg at 1 hr by oral glucose tolerance test (RVb= 1.5 %); type: functional
# Mus musculus [7] = assay: Antihyperglycemic activity in ICR mouse assessed as change in blood glucose level at 56.2 mg/kg at 1.5 hrs by oral glucose tolerance test (RVb= 2.5 %); type: functional
# Mus musculus [8] = assay: Antihyperglycemic activity in ICR mouse assessed as change in blood glucose level at 56.2 mg/kg at 2 hrs by oral glucose tolerance test (RVb= -12 %); type: functional
# Mus musculus [9] = assay: Antidiabetic activity in streptozotocin-induced diabetic ICR mouse assessed as change in blood glucose level at 10 mg/kg after 0.5 hr by oral glucose tolerance test (RVb= 51.9 %); type: functional
# Mus musculus [10] = assay: Antidiabetic activity in streptozotocin-induced diabetic ICR mouse assessed as change in blood glucose level at 31.2 mg/kg after 0.5 hr by oral glucose tolerance test (RVb= 51.9 %); type: functional
# Mus musculus [11] = assay: Antidiabetic activity in streptozotocin-induced diabetic ICR mouse assessed as change in blood glucose level at 56.2 mg/kg after 0.5 hr by oral glucose tolerance test (RVb= 51.9 %); type: functional
# Mus musculus [12] = assay: Antidiabetic activity in streptozotocin-induced diabetic ICR mouse assessed as change in blood glucose level at 10 mg/kg after 1 hr by oral glucose tolerance test (RVb= 10.3 %); type: functional
# Mus musculus [13] = assay: Antidiabetic activity in streptozotocin-induced diabetic ICR mouse assessed as change in blood glucose level at 31.2 mg/kg after 1 hr by oral glucose tolerance test (RVb= 10.3 %); type: functional
# Mus musculus [14] = assay: Antidiabetic activity in streptozotocin-induced diabetic ICR mouse assessed as change in blood glucose level at 56.2 mg/kg after 1 hr by oral glucose tolerance test (RVb= 10.3 %); type: functional
# Mus musculus [15] = assay: Antidiabetic activity in streptozotocin-induced diabetic ICR mouse assessed as change in blood glucose level at 10 mg/kg after 1.5 hrs by oral glucose tolerance test (RVb= 0.005 %); type: functional
# Mus musculus [16] = assay: Antidiabetic activity in streptozotocin-induced diabetic ICR mouse assessed as change in blood glucose level at 31.2 mg/kg after 1.5 hrs by oral glucose tolerance test (RVb= 0.005 %); type: functional
# Mus musculus [17] = assay: Antidiabetic activity in streptozotocin-induced diabetic ICR mouse assessed as change in blood glucose level at 56.2 mg/kg after 1.5 hrs by oral glucose tolerance test (RVb= 0.005 %); type: functional
# Mus musculus [18] = assay: Antidiabetic activity in streptozotocin-induced diabetic ICR mouse assessed as change in blood glucose level at 10 mg/kg after 2 hrs by oral glucose tolerance test (RVb= -12.9 %); type: functional
# Mus musculus [19] = assay: Antidiabetic activity in streptozotocin-induced diabetic ICR mouse assessed as change in blood glucose level at 31.2 mg/kg after 2 hrs by oral glucose tolerance test (RVb= -12.9 %); type: functional
# Mus musculus [20] = assay: Antidiabetic activity in streptozotocin-induced diabetic ICR mouse assessed as change in blood glucose level at 56.2 mg/kg after 2 hrs by oral glucose tolerance test (RVb= -12.9 %); type: functional
# Mus musculus [21] = assay: Antihyperglycemic activity in ICR mouse assessed as change in blood glucose level at 31.2 mg/kg after 0.5 hr by oral glucose tolerance test (RVb= 59 %); type: functional
# Mus musculus [22] = organism: Mus musculus; assay: Inhibition of alpha-glucosidase in streptozotocin-induced diabetic ICR mouse intestine assessed as lowering of blood glucose levels; type: functional, organism-based
# How it was run: (§2)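 NAD (40 mg/kg ip) then STZ (100 mg/kg ip, 15 min later) diabetic male ICR mice, glucose >140 mg/dL after 7 days. Animals fasted 12 h, dosed orally in 0.05% Tween 80/saline, and given oral sucrose 2 g/kg 30 min later.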
# Alpha-glucosidase MAL62 = Alpha-glucosidase MAL62 (Saccharomyces cerevisiae, UniProt P07265); assay: as §1
# Alpha-glucosidase MAL62, sequence (P07265 whole entry): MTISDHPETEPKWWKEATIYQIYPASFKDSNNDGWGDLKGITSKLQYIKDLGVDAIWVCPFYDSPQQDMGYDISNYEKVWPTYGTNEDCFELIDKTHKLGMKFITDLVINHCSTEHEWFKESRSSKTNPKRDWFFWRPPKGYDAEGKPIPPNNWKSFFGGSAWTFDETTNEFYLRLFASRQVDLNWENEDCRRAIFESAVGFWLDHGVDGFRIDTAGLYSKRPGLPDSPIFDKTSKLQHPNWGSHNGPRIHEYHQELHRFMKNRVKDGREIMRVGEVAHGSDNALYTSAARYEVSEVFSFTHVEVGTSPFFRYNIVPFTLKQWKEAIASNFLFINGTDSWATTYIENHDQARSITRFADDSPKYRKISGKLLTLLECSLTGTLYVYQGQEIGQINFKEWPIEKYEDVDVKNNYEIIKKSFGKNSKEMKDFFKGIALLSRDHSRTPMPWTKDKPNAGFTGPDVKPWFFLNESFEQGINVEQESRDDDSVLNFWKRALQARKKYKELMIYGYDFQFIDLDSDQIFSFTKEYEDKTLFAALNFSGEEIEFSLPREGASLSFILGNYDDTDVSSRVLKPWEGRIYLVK
# Mus musculus [23] = assay: Antihyperglycemic activity in ICR mouse assessed as change in blood glucose level at 10 mg/kg after 0.5 hr by oral glucose tolerance test (RVb= 59 %); type: functional
# Mus musculus [24] = assay: Antihyperglycemic activity in ICR mouse assessed as change in blood glucose level at 10 mg/kg after 1 hr by oral glucose tolerance test (RVb= 1.5 %); type: functional
# Mus musculus [25] = assay: Antihyperglycemic activity in ICR mouse assessed as change in blood glucose level at 10 mg/kg after 1.5 hrs by oral glucose tolerance test (RVb= 2.5 %); type: functional
# Mus musculus [26] = assay: Antihyperglycemic activity in ICR mouse assessed as change in blood glucose level at 10 mg/kg after 2 hrs by oral glucose tolerance test (RVb= -12 %); type: functional
# Mus musculus [27] = assay: Antihyperglycemic activity in ICR mouse assessed as change in blood glucose level at 20 mg/kg after 0.5 hr by oral glucose tolerance test (RVb= 59 %); type: functional
# Mus musculus [28] = assay: Antihyperglycemic activity in ICR mouse assessed as change in blood glucose level at 20 mg/kg after 1 hr by oral glucose tolerance test (RVb= 1.5 %); type: functional
# Mus musculus [29] = assay: Antihyperglycemic activity in ICR mouse assessed as change in blood glucose level at 20 mg/kg after 1.5 hrs by oral glucose tolerance test (RVb= 2.5 %); type: functional
# Mus musculus [30] = assay: Antihyperglycemic activity in ICR mouse assessed as change in blood glucose level at 20 mg/kg after 2 hrs by oral glucose tolerance test (RVb= -12 %); type: functional
# Mus musculus [31] = assay: Antidiabetic activity in streptozotocin-induced diabetic ICR mouse assessed as change in blood glucose level at 10 mg/kg after 0.5 hr by oral sucrose tolerance test (RVb= 56 %); type: functional; how it was run: as §2
# Mus musculus [32] = assay: Antidiabetic activity in streptozotocin-induced diabetic ICR mouse assessed as change in blood glucose level at 56.2 mg/kg after 0.5 hr by oral sucrose tolerance test (RVb= 56 %); type: functional; how it was run: as §2
# Mus musculus [33] = assay: Antidiabetic activity in streptozotocin-induced diabetic ICR mouse assessed as change in blood glucose level at 10 mg/kg after 1 hr by oral sucrose tolerance test (RVb= 11.4 %); type: functional; how it was run: as §2
# Mus musculus [34] = assay: Antidiabetic activity in streptozotocin-induced diabetic ICR mouse assessed as change in blood glucose level at 56.2 mg/kg after 1 hr by oral sucrose tolerance test (RVb= 11.4 %); type: functional; how it was run: as §2
# Mus musculus [35] = assay: Antidiabetic activity in streptozotocin-induced diabetic ICR mouse assessed as change in blood glucose level at 10 mg/kg after 1.5 hrs by oral sucrose tolerance test (RVb= 6.1 %); type: functional; how it was run: as §2
# Mus musculus [36] = assay: Antidiabetic activity in streptozotocin-induced diabetic ICR mouse assessed as change in blood glucose level at 56.2 mg/kg after 1.5 hrs by oral sucrose tolerance test (RVb= 6.1 %); type: functional; how it was run: as §2
# Mus musculus [37] = assay: Antidiabetic activity in streptozotocin-induced diabetic ICR mouse assessed as change in blood glucose level at 10 mg/kg after 2 hrs by oral sucrose tolerance test (RVb= -4.3 %); type: functional; how it was run: as §2
# Mus musculus [38] = assay: Antidiabetic activity in streptozotocin-induced diabetic ICR mouse assessed as change in blood glucose level at 56.2 mg/kg after 2 hrs by oral sucrose tolerance test (RVb= -4.3 %); type: functional; how it was run: as §2
# Mus musculus [39] = organism: Mus musculus; assay: Antidiabetic activity in streptozotocin-induced diabetic ICR mouse assessed as lowering of blood glucose level by oral sucrose tolerance test; type: functional, organism-based; how it was run: as §2
# Mus musculus [40] = assay: Antidiabetic activity in streptozotocin-induced diabetic ICR mouse assessed as change in blood glucose level at 5 mg/kg after 0.5 hr by oral sucrose tolerance test (RVb= 56 %); type: functional; how it was run: as §2
# Mus musculus [41] = assay: Antidiabetic activity in streptozotocin-induced diabetic ICR mouse assessed as change in blood glucose level at 5 mg/kg after 1 hr by oral sucrose tolerance test (RVb= 11.4 %); type: functional; how it was run: as §2
# Mus musculus [42] = assay: Antidiabetic activity in streptozotocin-induced diabetic ICR mouse assessed as change in blood glucose level at 5 mg/kg after 1.5 hrs by oral sucrose tolerance test (RVb= 6.1 %); type: functional; how it was run: as §2
# Mus musculus [43] = assay: Antidiabetic activity in streptozotocin-induced diabetic ICR mouse assessed as change in blood glucose level at 5 mg/kg after 2 hrs by oral sucrose tolerance test (RVb= -4.3 %); type: functional; how it was run: as §2
# Mus musculus [44] = assay: Antihyperglycemic activity in po dosed diabetic KK-Ay mouse model; type: functional, organism-based
# Rattus norvegicus [45] = assay: Hypoglycemic activity in rat assessed as decrease in plasma glucose at 5 mg/kg, iv; type: functional, organism-based; parameters: dose 5 mg/kg
# Rattus norvegicus [46] = assay: Hypoglycemic activity in rat assessed as increase in insulin concentration at 5 mg/kg, iv; type: functional, organism-based; parameters: dose 5 mg/kg
# L6 = assay: Hypoglycemic activity in rat L6 myotubes assessed as increase in 2-deoxyglucose transport at 25 uM relative to control; type: functional
# Mus musculus [47] = organism: Mus musculus; assay: Antidiabetic activity in streptozotocin-induced diabetic ICR mouse assessed as decrease in blood glucose levels by oral glucose tolerance test
# Alpha-glucosidase MAL62 (Saccharomyces cerevisiae), sequence (P07265 whole entry): as above
SMILES,Activity [1],Activity (Mus musculus [9]),Activity (Mus musculus [10]),Activity (Mus musculus [11]),Activity (Mus musculus [12]),Activity (Mus musculus [13]),Activity (Mus musculus [14]),Activity (Mus musculus [15]),Activity (Mus musculus [16]),Activity (Mus musculus [17]),Activity (Mus musculus [18]),Activity (Mus musculus [19]),Activity (Mus musculus [20]),Activity (Mus musculus [23]),Activity (Mus musculus [24]),Activity (Mus musculus [25]),Activity (Mus musculus [26]),also measured
CCC/C=C1\OC(=O)C2=C[C@H]3CC[C@]21C1C2=C(CC[C@H]13)/C(=C\CCC)OC2=O (stereo not given in full),inactive,32%,44%,57%,5.7%,32%,52%,5.7%,23%,25%,-5.5%,8.8%,8.9%,,,,,Activity (Mus musculus [2]): -28%; Activity (Mus musculus [3]): -35%; Activity (Mus musculus [4]): -50%; Activity (Mus musculus [5]): 41%; Activity (Mus musculus [6]): -3.8%; Activity (Mus musculus [7]): -13%; Activity (Mus musculus [8]): -27%; Activity (Mus musculus [21]): 3.8%
C=CCc1cc(OC)c2c(c1)OCO2,inactive,,,,,,,,,,,,,,,,,
CCCC=C1OC(=O)c2ccccc21 [(E)-BUTYLIDENEPHTHALIDE],Dose-dependent effect,35%,27%,12%,3.5%,3.3%,-5.2%,1.5%,-0.3%,-12%,-7.4%,-9.1%,-21.7%,-9%,-24%,-41%,-42%,inhibition (Mus musculus [22]): Active; IC50 (Alpha-glucosidase MAL62): 2.35 mM; Ki (Alpha-glucosidase MAL62): 4.86 mM; Activity (Mus musculus [27]): 20%; Activity (Mus musculus [28]): -6.9%; Activity (Mus musculus [29]): -18%; Activity (Mus musculus [30]): -23%; Activity (Mus musculus [31]): 41%; Activity (Mus musculus [32]): 23%; Activity (Mus musculus [33]): 19%; Activity (Mus musculus [34]): 7.6%; Activity (Mus musculus [35]): 16%; Activity (Mus musculus [36]): 2.5%; Activity (Mus musculus [37]): 6.7%; Activity (Mus musculus [38]): 6.4%
C[C@H]1O[C@H](O[C@H]2[C@H](O)[C@@H](O)[C@@H](O[C@H]3[C@H](O)[C@@H](O)C(O)O[C@@H]3CO)O[C@@H]2CO)[C@H](O)[C@@H](O)[C@@H]1N[C@H]1C=C(CO)[C@@H](O)[C@H](O)[C@H]1O (stereo not given in full) [ACARBOSE],Dose-dependent effect,,,,,,,,,,,,,,,,,Activity (Mus musculus [39]): Active; Activity (Mus musculus [40]): -0.4%; Activity (Mus musculus [41]): 0.5%; Activity (Mus musculus [42]): 6.2%; Activity (Mus musculus [43]): 6.8%
COc1cc(/C=C/C(=O)O)ccc1O [FERULATE],inactive,,,,,,,,,,,,,,,,,Activity (Mus musculus [44]): Active; Activity (Rattus norvegicus [45]): Active; Activity (Rattus norvegicus [46]): Active; fold change (FC) (L6): 2.98
COc1ccc(Cl)cc1C(=O)NCCc1ccc(S(=O)(=O)NC(=O)NC2CCCCC2)cc1 [GLYBURIDE],,42%,,,3.8%,,,-10%,,,-21.5%,,,-42%,-65%,-69%,-68%,
CCC/C=C1\OC(=O)C2=C1CCC=C2 [LIGUSTILIDE],inactive,13%,17%,25%,-14%,-6.3%,17.1%,-19%,-12%,2.1%,-15.6%,-10%,6.5%,42%,25%,7%,-8%,Activity (Mus musculus [27]): 40%; Activity (Mus musculus [28]): 14%; Activity (Mus musculus [29]): -3.5%; Activity (Mus musculus [30]): -16%; Activity (Mus musculus [47]): Dose-dependent effect
